Measured values reported in publication PMC8207330 (Leukemia research, 2017).
Where “and” joins values, the source holds several entries; their conditions need not be identical. Equal values may be shown once. Read-outs that look alike come from different tables or passages of the source.

Assays:
[1] = system: patients with JAK2^V617F-positive myelofibrosis, essential thrombocythemia, or polycythemia vera; experiment: Clinical efficacy; assay type: in vivo, human
Summary of the method: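 Multicentre, nonrandomised, open-label phase 1 of the oral test compound given once daily in 28-day cycles. 3 + 3 escalation through 30, 60, 120, 240 and 200 mg. A 120 mg lead-in for 14–28 days was followed by 200 or 300 mg, and 120 mg was used for dose confirmation. Response was scored by IWG clinical-improvement criteria, or European LeukemiaNet criteria for PV/ET, with duration counted in cycles. Analysis was descriptive.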

[2] = Pharmacokinetics in patients; assay type: in vivo, human
[3] = system: patients with JAK2^V617F-positive myelofibrosis, essential thrombocythemia, or polycythemia vera; assay type: in vivo
[4] = cohort 6, 120 mg (Cycle 1a), N = 8
[5] = cohort 6, 200 mg (Cycle 1b), N = 7
[6] = cohort 7, 120 mg (Cycle 1a), N = 6
[7] = cohort 7, 300 mg (Cycle 1b), N = 5
[8] = cohort L (withdrawn in lead-in phase), 120 mg, N = 1
[9] = cycle 1, cohort 1, 30 mg, N = 3
[10] = cycle 1, cohort 2, 60 mg, N = 3
[11] = cycle 1, cohort 3, 120 mg, N = 10
[12] = cycle 1, cohort 4, 240 mg, N = 3
[13] = cycle 1, cohort 5, 200 mg, N = 3

With Cc1cc(Nc2cc(CN3CCOCC3)c3nc(C)c(Cc4ccc(Cl)cc4F)n3n2)n[nH]1 [gandotinib] the partial response ([1]; ET (1 patient enrolled)) was “One”, the “duration of clinic-hematologic partial response” value ([1]; PV patients) was 3–16 cycles and the “JAK2^V617F allele burden reduction of ≥50% at any time” value ([1]; across all cohorts) was 5 of 36. The “palpable spleen length reduction of ≥ 50% at any time during therapy” value ([1]; across all cohorts) was 20/32 and 20 of 32, the no clinic-hematologic response ([1]; of the 6 patients with PV) was 3 patients and the clinic-hematologic partial response ([1]; of the 6 patients with PV (2 in cohort 6, 1 in cohort 7)) was 3 patients. For the same molecule, the Vd/F ([2]; human, plasma, oral) was 682 L, the half-life ([2]; human, plasma, oral) was about 360 min and the “apparent clearance (CL/F)” value ([2]; mean value, CV of 68) was 80.7 L/h. For the same molecule, the “time at which maximum plasma concentration (Cmax) was reached” value ([2]; on average, after single and multiple doses) was 4 h, the “Patients with ≥ 1 SAE possibly related to study drug” value (“Patients … to study drug” below) ([3]; 30 mg (N = 3)) was 0 n% and the “SAE possibly related: Anemia” value ([3]; 30 mg (N = 3)) was 0 n%. The “SAE possibly related: Blood creatinine increased” value ([3]; 30 mg (N = 3)) was 0 n%, the “SAE possibly related: Hyperkalemia” value ([3]; 30 mg (N = 3)) was 0 n% and the “SAE possibly related: Hyperuricemia” value ([3]; 30 mg (N = 3)) was 0 n%. For the same molecule, the “SAE possibly related: Renal failure, acute” value (shortened to “SAE possibly related … acute”) ([3]; 30 mg (N = 3)) was 0 n%, the “Patients … to study drug” value ([3]; 60 mg (N = 7)) was 0 n% and the “SAE possibly related: Anemia” value ([3]; 60 mg (N = 7)) was 0 n%. For the same molecule, the “SAE possibly related: Blood creatinine increased” value ([3]; 60 mg (N = 7)) was 0 n%, the “SAE possibly related: Hyperkalemia” value ([3]; 60 mg (N = 7)) was 0 n% and the “SAE possibly related: Hyperuricemia” value ([3]; 60 mg (N = 7)) was 0 n%. For the same molecule, the “SAE possibly related … acute” value ([3]; 60 mg (N = 7)) was 0 n%, the “Patients … to study drug” value ([3]; 120 mg (N = 34)) was 0 n% and the “SAE possibly related: Anemia” value ([3]; 120 mg (N = 34)) was 0 n%. The “SAE possibly related: Blood creatinine increased” value ([3]; 120 mg (N = 34)) was 0 n%, the “SAE possibly related: Hyperkalemia” value ([3]; 120 mg (N = 34)) was 0 n% and the “SAE possibly related: Hyperuricemia” value ([3]; 120 mg (N = 34)) was 0 n%. For the same molecule, the “SAE possibly related … acute” value ([3]; 120 mg (N = 34)) was 0 n%, the DLTs observed ([3]; 200 mg) was 3 DLTs and the “Patients … to study drug” value ([3]; 200 mg (N = 15)) was 4 (26.7) n%. For the same molecule, the “SAE possibly related: Anemia” value ([3]; 200 mg (N = 15)) was 1 (6.7) n%, the “SAE possibly related: Blood creatinine increased” value ([3]; 200 mg (N = 15)) was 3 (20.0) n% and the “SAE possibly related: Hyperkalemia” value ([3]; 200 mg (N = 15)) was 0 (0.0) n%. The “SAE possibly related: Hyperuricemia” value ([3]; 200 mg (N = 15)) was 1 (6.7) n%, the “SAE possibly related … acute” value ([3]; 200 mg (N = 15)) was 1 (6.7) n% and the “Patients … to study drug” value ([3]; 240 mg (N = 3)) was 1 (33.3) n%. The “SAE possibly related: Anemia” value ([3]; 240 mg (N = 3)) was 0 n%, the “SAE possibly related: Blood creatinine increased” value ([3]; 240 mg (N = 3)) was 1 (33.3) n% and the “SAE possibly related: Hyperkalemia” value ([3]; 240 mg (N = 3)) was 0 n%. The “SAE possibly related: Hyperuricemia” value ([3]; 240 mg (N = 3)) was 0 n%, the “SAE possibly related … acute” value ([3]; 240 mg (N = 3)) was 0 n% and the “Patients … to study drug” value ([3]; 300 mg (N = 5)) was 1 (20.0) n%. For the same molecule, the “SAE possibly related: Anemia” value ([3]; 300 mg (N = 5)) was 0 n%, the “SAE possibly related: Blood creatinine increased” value ([3]; 300 mg (N = 5)) was 0 n% and the “SAE possibly related: Hyperkalemia” value ([3]; 300 mg (N = 5)) was 0 n%. The “SAE possibly related: Hyperuricemia” value ([3]; 300 mg (N = 5)) was 0 n%, the “SAE possibly related … acute” value ([3]; 300 mg (N = 5)) was 1 (20.0) n% and the “TEAE: nausea” value ([3]; 16 of 38 patients, majority grade 1) was 42.1%. For the same molecule, the “TEAE: diarrhea” value ([3]; 21 of 38 patients, majority grade 1) was 55.3%, the “Patients … to study drug” value ([3]; Grade 3 and above, Total) was 6 (15.8) n% and the “SAE possibly related: Anemia” value ([3]; Grade 3 and above, Total) was 1 (2.6) n%. For the same molecule, the “SAE possibly related: Blood creatinine increased” value ([3]; Grade 3 and above, Total) was 1 (2.6) n%, the “SAE possibly related: Hyperkalemia” value ([3]; Grade 3 and above, Total) was 0 n% and the “SAE possibly related: Hyperuricemia” value ([3]; Grade 3 and above, Total) was 2 (5.3) n%. The “SAE possibly related … acute” value ([3]; Grade 3 and above, Total) was 2 (5.3) n%, the “Patients … to study drug” value ([3]; Grade 4 and above, Total) was 2 (5.3) n% and the “SAE possibly related: Anemia” value ([3]; Grade 4 and above, Total) was 0 n%. For the same molecule, the “SAE possibly related: Blood creatinine increased” value ([3]; Grade 4 and above, Total) was 0 n%, the “SAE possibly related: Hyperkalemia” value ([3]; Grade 4 and above, Total) was 0 n% and the “SAE possibly related: Hyperuricemia” value ([3]; Grade 4 and above, Total) was 2 (5.3) n%. The “SAE possibly related … acute” value ([3]; Grade 4 and above, Total) was 0 n%, the “SAE possibly related … acute” value ([3]; Total (N = 38), 2 MF, 1 ET, 1 PV) was 4 (10.5) [2 MF, 1 ET, 1 PV] n% and the “SAE possibly related: Anemia” value ([3]; Total (N = 38), MF) was 1 (2.6) MF n%. For the same molecule, the “SAE possibly related: Blood creatinine increased” value ([3]; Total (N = 38), MF) was 5 (13.2) MF n%, the “SAE possibly related: Hyperkalemia” value ([3]; Total (N = 38), MF) was 1 (2.6) MF n% and the “SAE possibly related: Hyperuricemia” value ([3]; Total (N = 38), MF) was 2 (5.3) MF n%. For the same molecule, the “DLT: Blood creatinine increased” value [3, 4] was 3 (37.5) n (%), the “DLT: Hyperkalemia” value [3, 4] was 0 n (%) and the “DLT: Hyperuricemia” value [3, 4] was 0 n (%). For the same molecule, the “DLT: Renal failure acute” value [3, 4] was 0 n (%), the “Patients with DLT” value [3, 4] was 3 (37.5) n (%) and the “DLT: Blood creatinine increased” value [3, 5] was 3 (42.9) n (%). The “DLT: Hyperkalemia” value [3, 5] was 0 n (%), the “DLT: Hyperuricemia” value [3, 5] was 0 n (%) and the “DLT: Renal failure acute” value [3, 5] was 0 n (%). For the same molecule, the “Patients with DLT” value [3, 5] was 3 (42.9) n (%), the “DLT: Blood creatinine increased” value [3, 6] was 0 n (%) and the “DLT: Hyperkalemia” value [3, 6] was 0 n (%). For the same molecule, the “DLT: Hyperuricemia” value [3, 6] was 0 n (%), the “DLT: Renal failure acute” value [3, 6] was 0 n (%) and the “Patients with DLT” value [3, 6] was 0 n (%). For the same molecule, the “DLT: Blood creatinine increased” value [3, 7] was 1 (20.0) n (%), the “DLT: Hyperkalemia” value [3, 7] was 0 n (%) and the “DLT: Hyperuricemia” value [3, 7] was 0 n (%). For the same molecule, the “DLT: Renal failure acute” value [3, 7] was 1 (20.0) n (%), the “Patients with DLT” value [3, 7] was 2 (40.0) n (%) and the “DLT: Blood creatinine increased” value [3, 8] was 0 n (%). The “DLT: Hyperkalemia” value [3, 8] was 0 n (%), the “DLT: Hyperuricemia” value [3, 8] was 0 n (%) and the “DLT: Renal failure acute” value [3, 8] was 0 n (%). For the same molecule, the “Patients with DLT” value [3, 8] was 0 n (%), the “DLT: Blood creatinine increased” value ([3]; cycle 1, Total, N = 37) was 5 (13.5) n (%) and the “DLT: Hyperkalemia” value ([3]; cycle 1, Total, N = 37) was 1 (2.7) n (%). The “DLT: Hyperuricemia” value ([3]; cycle 1, Total, N = 37) was 2 (5.4) n (%), the “DLT: Renal failure acute” value ([3]; cycle 1, Total, N = 37) was 1 (2.7) n (%) and the “Patients with DLT” value ([3]; cycle 1, Total, N = 37) was 9 (24.3) n (%). For the same molecule, the “DLT: Blood creatinine increased” value [3, 9] was 0 n (%), the “DLT: Hyperkalemia” value [3, 9] was 0 n (%) and the “DLT: Hyperuricemia” value [3, 9] was 0 n (%). The “DLT: Renal failure acute” value [3, 9] was 0 n (%), the “Patients with DLT” value [3, 9] was 0 n (%) and the “DLT: Blood creatinine increased” value [3, 10] was 0 n (%). The “DLT: Hyperkalemia” value [3, 10] was 0 n (%), the “DLT: Hyperuricemia” value [3, 10] was 0 n (%) and the “DLT: Renal failure acute” value [3, 10] was 0 n (%). For the same molecule, the “Patients with DLT” value [3, 10] was 0 n (%), the “DLT: Blood creatinine increased” value [3, 11] was 0 n (%) and the “DLT: Hyperkalemia” value [3, 11] was 0 n (%). The “DLT: Hyperuricemia” value [3, 11] was 0 n (%), the “DLT: Renal failure acute” value [3, 11] was 0 n (%) and the “Patients with DLT” value [3, 11] was 0 n (%). For the same molecule, the “DLT: Blood creatinine increased” value [3, 12] was 0 n (%), the “DLT: Hyperkalemia” value [3, 12] was 0 n (%) and the “DLT: Hyperuricemia” value [3, 12] was 1 (33.3) n (%). For the same molecule, the “DLT: Renal failure acute” value [3, 12] was 0 n (%), the “Patients with DLT” value [3, 12] was 1 (33.3) n (%) and the “DLT: Blood creatinine increased” value [3, 13] was 1 (33.3) n (%). The “DLT: Hyperkalemia” value [3, 13] was 1 (33.3) n (%), the “DLT: Hyperuricemia” value [3, 13] was 1 (33.3) n (%) and the “DLT: Renal failure acute” value [3, 13] was 0 n (%). The “Patients with DLT” value [3, 13] was 3 (100) n (%), the DLTs observed ([3]; first 3 tested doses (30, 60, 120 mg)) was “No DLTs” and the “treatment discontinuation due to renal failure” value ([3]; most frequent adverse event resulting in discontinuation) was 4 patients.
